Common to all, as to assay type: functional, cell-based
The target in assay [1] is T1, Parathyroid hormone/parathyroid hormone-related peptide receptor (Homo sapiens, UniProt Q03431).
T1 sequence (Q03431 whole entry): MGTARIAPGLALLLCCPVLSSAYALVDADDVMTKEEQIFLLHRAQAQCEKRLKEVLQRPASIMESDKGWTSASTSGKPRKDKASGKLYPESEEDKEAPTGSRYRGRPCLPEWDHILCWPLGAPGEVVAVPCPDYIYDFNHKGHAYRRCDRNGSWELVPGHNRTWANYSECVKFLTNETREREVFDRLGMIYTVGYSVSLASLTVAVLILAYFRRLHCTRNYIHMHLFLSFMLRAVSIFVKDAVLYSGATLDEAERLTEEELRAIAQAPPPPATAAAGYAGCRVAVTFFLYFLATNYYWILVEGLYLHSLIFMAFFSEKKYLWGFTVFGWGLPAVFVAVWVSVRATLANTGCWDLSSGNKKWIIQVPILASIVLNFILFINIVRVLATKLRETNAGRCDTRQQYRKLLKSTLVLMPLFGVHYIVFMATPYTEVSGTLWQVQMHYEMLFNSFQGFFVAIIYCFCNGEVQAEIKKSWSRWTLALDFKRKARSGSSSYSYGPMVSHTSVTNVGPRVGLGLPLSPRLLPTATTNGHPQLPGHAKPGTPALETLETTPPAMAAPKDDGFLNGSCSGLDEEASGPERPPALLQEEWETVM
Put plainly: Agonist activity at human PTH1 receptor expressed in human GP2.3 cells assessed as induction of cAMP after 12 to 20 mins by luciferase reporter gene assay. (In a reporter assay the amount or activity of a reporter protein is the signal.)

The target of assay [2] is T2, Parathyroid hormone/parathyroid hormone-related peptide receptor (Homo sapiens) (UniProt Q03431).
T2 sequence (whole entry): T1 sequence (Q03431 whole entry)
Briefly: Agonist activity at extracellular domain truncate human PTH1 receptor expressed in GD5 cells assessed as induction of cAMP after 12 to 20 mins by luciferase reporter gene assay. The gist of the method:
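HEK293-derived lines stably expressing Glosensor cAMP reporter plus full-length human PTHR1 (GP2.3) or ECD-truncated PTHR1 (GD5). Confluent monolayers preincubated at room temperature in CO2-independent medium with 0.5 mM D-luciferin until baseline stable (30 min), then varied agonist concentrations added. Maximal luminescence (12−20 min) used for sigmoidal variable-slope fits.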

The target in assay [3] is T2, Parathyroid hormone/parathyroid hormone-related peptide receptor (Homo sapiens). Put plainly: Agonist activity at human PTH1 receptor expressed in human GP2.3 cells assessed as induction of cAMP after 12 to 20 mins by luciferase reporter gene assay relative to PTH(1 to 34 residues)-NH2.

The source made the active and inactive calls. The calls are words filed in the database; no cut-off is given here.

One may read the EC50 as the midpoint of the concentration-response curve. As for `CC[C@H](C)[C@H](NC(=O)[C@H](CCC(=O)O)NC(=O)[C@H]1CCC[C@@H]1NC(=O)[C@@H](NC(=O)[C@@H](N)CO)C(C)C)C(=O)N[C@@H](CCC(N)=O)C(=O)N[C@@H](CC(C)C)C(=O)N[C@@H](CCSC)C(=O)N[C@@H](Cc1cnc[nH]1)C(=O)N[C@@H](CC(N)=O)C(=O)N[C@@H](CC(C)C)C(=O)NCC(=O)N[C@@H](CCCCN)C(=O)N[C@@H](Cc1cnc[nH]1)C(=O)N[C@@H](CC(C)C)C(=O)N[C@@H](CC(N)=O)C(=O)N[C@@H](CO)C(=O)N[C@@H](CCSC)C(=O)N[C@@H](CCC(=O)O)C(=O)N[C@@H](CCCNC(=N)N)C(=O)N[C@H](C(=O)N[C@@H](CCC(=O)O)C(=O)N[C@@H](Cc1c[nH]c2ccccc12)C(=O)N[C@@H](CC(C)C)C(=O)N[C@@H](CCCNC(=N)N)C(=O)N[C@@H](CCCCN)C(=O)N[C@@H](CCCCN)C(=O)N[C@@H](CC(C)C)C(=O)N[C@@H](CCC(N)=O)C(=O)N[C@@H](CC(=O)O)C(=O)N[C@H](C(=O)N[C@@H](Cc1cnc[nH]1)C(=O)N[C@@H](CC(N)=O)C(=O)N[C@@H](Cc1ccccc1)C(N)=O)C(C)C)C(C)C`, the EC50 in assay [1] (read-out: EC50) turned out to be 11.5 nM. The outcome in assay [2] was Active. Besides, in assay [3], the fold change (FC) amounted to 126.
Consider `CC[C@H](C)[C@H](NC(=O)[C@H](CCC(=O)O)NC(=O)[C@H](CO)NC(=O)[C@@H](NC(=O)[C@@H](N)CO)C(C)C)C(=O)N[C@@H](CCC(N)=O)C(=O)N[C@@H](CC(C)C)C(=O)N[C@H]1CCC[C@@H]1C(=O)N[C@@H](Cc1cnc[nH]1)C(=O)N[C@@H](CC(N)=O)C(=O)N[C@@H](CC(C)C)C(=O)NCC(=O)N[C@@H](CCCCN)C(=O)N[C@@H](Cc1cnc[nH]1)C(=O)N[C@@H](CC(C)C)C(=O)N[C@@H](CC(N)=O)C(=O)N[C@@H](CO)C(=O)N[C@@H](CCSC)C(=O)N[C@@H](CCC(=O)O)C(=O)N[C@@H](CCCNC(=N)N)C(=O)N[C@H](C(=O)N[C@@H](CCC(=O)O)C(=O)N[C@@H](Cc1c[nH]c2ccccc12)C(=O)N[C@@H](CC(C)C)C(=O)N[C@@H](CCCNC(=N)N)C(=O)N[C@@H](CCCCN)C(=O)N[C@@H](CCCCN)C(=O)N[C@@H](CC(C)C)C(=O)N[C@@H](CCC(N)=O)C(=O)N[C@@H](CC(=O)O)C(=O)N[C@H](C(=O)N[C@@H](Cc1cnc[nH]1)C(=O)N[C@@H](CC(N)=O)C(=O)N[C@@H](Cc1ccccc1)C(N)=O)C(C)C)C(C)C`, for which the EC50 in assay [1] (read-out: EC50) is 9.74 nM. Moreover, the result in assay [2] was Active. For the same molecule, the fold change (FC) in assay [3] came out at 107.
`CC[C@H](C)[C@H](NC(=O)[C@H](CCC(=O)O)NC(=O)[C@H](CO)NC(=O)[C@@H](NC(=O)[C@@H](N)CO)C(C)C)C(=O)N[C@@H](CCC(N)=O)C(=O)N[C@@H](CC(C)C)C(=O)N[C@@H](CCSC)C(=O)N[C@H]1CNC[C@@H]1C(=O)N[C@@H](CC(N)=O)C(=O)N[C@@H](CC(C)C)C(=O)NCC(=O)N[C@@H](CCCCN)C(=O)N[C@@H](Cc1cnc[nH]1)C(=O)N[C@@H](CC(C)C)C(=O)N[C@@H](CC(N)=O)C(=O)N[C@@H](CO)C(=O)N[C@@H](CCSC)C(=O)N[C@@H](CCC(=O)O)C(=O)N[C@@H](CCCNC(=N)N)C(=O)N[C@H](C(=O)N[C@@H](CCC(=O)O)C(=O)N[C@@H](Cc1c[nH]c2ccccc12)C(=O)N[C@@H](CC(C)C)C(=O)N[C@@H](CCCNC(=N)N)C(=O)N[C@@H](CCCCN)C(=O)N[C@@H](CCCCN)C(=O)N[C@@H](CC(C)C)C(=O)N[C@@H](CCC(N)=O)C(=O)N[C@@H](CC(=O)O)C(=O)N[C@H](C(=O)N[C@@H](Cc1cnc[nH]1)C(=O)N[C@@H](CC(N)=O)C(=O)N[C@@H](Cc1ccccc1)C(N)=O)C(C)C)C(C)C`: the EC50 entry in assay [1] is given as “Not Active”. The outcome in assay [2] was Active.
The like results for `CC[C@H](C)[C@H](NC(=O)[C@H]1CCC[C@@H]1NC(=O)[C@H](CO)NC(=O)[C@@H](NC(=O)[C@@H](N)CO)C(C)C)C(=O)N[C@@H](CCC(N)=O)C(=O)N[C@@H](CC(C)C)C(=O)N[C@@H](CCSC)C(=O)N[C@@H](Cc1cnc[nH]1)C(=O)N[C@@H](CC(N)=O)C(=O)N[C@@H](CC(C)C)C(=O)NCC(=O)N[C@@H](CCCCN)C(=O)N[C@@H](Cc1cnc[nH]1)C(=O)N[C@@H](CC(C)C)C(=O)N[C@@H](CC(N)=O)C(=O)N[C@@H](CO)C(=O)N[C@@H](CCSC)C(=O)N[C@@H](CCC(=O)O)C(=O)N[C@@H](CCCNC(=N)N)C(=O)N[C@H](C(=O)N[C@@H](CCC(=O)O)C(=O)N[C@@H](Cc1c[nH]c2ccccc12)C(=O)N[C@@H](CC(C)C)C(=O)N[C@@H](CCCNC(=N)N)C(=O)N[C@@H](CCCCN)C(=O)N[C@@H](CCCCN)C(=O)N[C@@H](CC(C)C)C(=O)N[C@@H](CCC(N)=O)C(=O)N[C@@H](CC(=O)O)C(=O)N[C@H](C(=O)N[C@@H](Cc1cnc[nH]1)C(=O)N[C@@H](CC(N)=O)C(=O)N[C@@H](Cc1ccccc1)C(N)=O)C(C)C)C(C)C` were, in that order, “Not Active” and “Active”.
For the molecule `CC[C@H](C)[C@H](NC(=O)[C@H](CCC(=O)O)NC(=O)[C@H](CO)NC(=O)[C@@H](NC(=O)C[C@@H](N)CO)C(C)C)C(=O)N[C@@H](CCC(N)=O)C(=O)N[C@@H](CC(C)C)C(=O)N[C@@H](CCSC)C(=O)N[C@@H](Cc1cnc[nH]1)C(=O)N[C@@H](CC(N)=O)C(=O)N[C@@H](CC(C)C)C(=O)NCC(=O)N[C@@H](CCCCN)C(=O)N[C@@H](Cc1cnc[nH]1)C(=O)N[C@@H](CC(C)C)C(=O)N[C@@H](CC(N)=O)C(=O)N[C@@H](CO)C(=O)N[C@@H](CCSC)C(=O)N[C@@H](CCC(=O)O)C(=O)N[C@@H](CCCNC(=N)N)C(=O)N[C@H](C(=O)N[C@@H](CCC(=O)O)C(=O)N[C@@H](Cc1c[nH]c2ccccc12)C(=O)N[C@@H](CC(C)C)C(=O)N[C@@H](CCCNC(=N)N)C(=O)N[C@@H](CCCCN)C(=O)N[C@@H](CCCCN)C(=O)N[C@@H](CC(C)C)C(=O)N[C@@H](CCC(N)=O)C(=O)N[C@@H](CC(=O)O)C(=O)N[C@H](C(=O)N[C@@H](Cc1cnc[nH]1)C(=O)N[C@@H](CC(N)=O)C(=O)N[C@@H](Cc1ccccc1)C(N)=O)C(C)C)C(C)C`, in assay [2], the result was Active. In addition, in assay [3], the fold change (FC) is 0.7.
For `CC[C@H](C)[C@H](NC(=O)C[C@@H](CCC(=O)O)NC(=O)[C@H](CO)NC(=O)[C@@H](NC(=O)[C@@H](N)CO)C(C)C)C(=O)N[C@@H](CCC(N)=O)C(=O)N[C@@H](CC(C)C)C(=O)N[C@@H](CCSC)C(=O)N[C@@H](Cc1cnc[nH]1)C(=O)N[C@@H](CC(N)=O)C(=O)N[C@@H](CC(C)C)C(=O)NCC(=O)N[C@@H](CCCCN)C(=O)N[C@@H](Cc1cnc[nH]1)C(=O)N[C@@H](CC(C)C)C(=O)N[C@@H](CC(N)=O)C(=O)N[C@@H](CO)C(=O)N[C@@H](CCSC)C(=O)N[C@@H](CCC(=O)O)C(=O)N[C@@H](CCCNC(=N)N)C(=O)N[C@H](C(=O)N[C@@H](CCC(=O)O)C(=O)N[C@@H](Cc1c[nH]c2ccccc12)C(=O)N[C@@H](CC(C)C)C(=O)N[C@@H](CCCNC(=N)N)C(=O)N[C@@H](CCCCN)C(=O)N[C@@H](CCCCN)C(=O)N[C@@H](CC(C)C)C(=O)N[C@@H](CCC(N)=O)C(=O)N[C@@H](CC(=O)O)C(=O)N[C@H](C(=O)N[C@@H](Cc1cnc[nH]1)C(=O)N[C@@H](CC(N)=O)C(=O)N[C@@H](Cc1ccccc1)C(N)=O)C(C)C)C(C)C` the same measures were “Active” and 108.

(Values after ChEMBL document CHEMBL4024754, “Development of Potent, Protease-Resistant Agonists of the Parathyroid Hormone Receptor with Broad β Residue Distribution” (J Med Chem, 2017).)
